According to ChEMBL document CHEMBL4049394, “Desing and synthesis of potent anti-Trypanosoma cruzi agents new thiazoles derivatives which induce apoptotic parasite death” (Eur J Med Chem, 2017):

Assays:
[1] = tested on: Trypanosoma cruzi; assay: Antitrypanosomal activity against bloodstream trypomastigote stage of Trypanosoma cruzi Y infected in monkey LLC-MK2 cells measured after 24 hrs by neubauer chamber method; type: functional; details: LLC-MK2, in Primates
How it was run: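 Y strain trypomastigotes taken from LLC-MK2 culture supernatant and held in RPMI-1640 with 10% FBS. Seeded at 4×10^5 cells/well and treated in triplicate for 24 h at 37 °C, 5% CO2. Motile parasites counted in a Neubauer chamber against untreated wells. IC50 by nonlinear regression from at least seven concentrations. Experiment repeated; SD < 10% of mean required.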

[2] = tested on: Trypanosoma cruzi; assay: Antitrypanosomal activity against Trypanosoma cruzi Dm28c epimastigotes measured after 4 to 5 days by neubauer chamber method; type: functional
How it was run: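 Dm28c epimastigotes in LIT with 10% FBS, 1% hemin and gentamycin at 27 °C. Seeded at 10^6 cells/well and treated in triplicate for 4 days (table footnote: 5 days). Parasites counted in a Neubauer chamber against untreated wells as 100%. IC50 by nonlinear regression from at least five concentrations. Experiment repeated; only values with SD < 10% of mean kept.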

[3] = Cytotoxicity against mouse J774A.1 cells after 24 to 72 hrs by MTT assay; type: cell-based, J774.A1; details: read-out: MNCC
How it was run: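 J774A.1 macrophages in DMEM with 10% heat-inactivated FBS at 37 °C, 5% CO2. Seeded at 1×10^5 cells/well, 24 h preincubation, then compounds at 1–100 µg/mL for 72 h (table footnote: viability at 24 h). MTT 2 h, formazan dissolved in DMSO, absorbance read at 570 nm. Highest non-cytotoxic concentration reported.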

[4] = Selectivity index, ratio of highest non-cytotoxic concentration for mouse J774A.1 cells to CC50 for bloodstream trypomastigote stage of Trypanosoma cruzi Y infected in monkey LLC-MK2 cells; type: toxicity, cell-based; details: read-out: Selectivity Index
How it was run: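 Selectivity index is the highest non-cytotoxic concentration in J774A.1 macrophages divided by the 50% value against Y strain trypomastigotes measured after 24 h.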

[5] = tested on: Trypanosoma cruzi; assay: Potency index, ratio of benznidazole CC50 to compound CC50 for bloodstream trypomastigote stage of Trypanosoma cruzi Y infected in monkey LLC-MK2 cells; type: functional
[6] = tested on: Trypanosoma cruzi; assay: Potency index, ratio of benznidazole CC50 to compound CC50 for Trypanosoma cruzi Dm28c epimastigotes; type: functional
[7] = biological target: Cruzipain (Trypanosoma cruzi) (UniProt P25779); assay: Inhibition of Trypanosoma cruzi cruzain at 50 uM using Z-phe-Arg-aminomethylcoumarin as substrate pretreated for 10 mins measured for 5 mins by fluorometric method relative to control
Chain of Cruzipain (Trypanosoma cruzi) (P25779 123-467 limits assumed): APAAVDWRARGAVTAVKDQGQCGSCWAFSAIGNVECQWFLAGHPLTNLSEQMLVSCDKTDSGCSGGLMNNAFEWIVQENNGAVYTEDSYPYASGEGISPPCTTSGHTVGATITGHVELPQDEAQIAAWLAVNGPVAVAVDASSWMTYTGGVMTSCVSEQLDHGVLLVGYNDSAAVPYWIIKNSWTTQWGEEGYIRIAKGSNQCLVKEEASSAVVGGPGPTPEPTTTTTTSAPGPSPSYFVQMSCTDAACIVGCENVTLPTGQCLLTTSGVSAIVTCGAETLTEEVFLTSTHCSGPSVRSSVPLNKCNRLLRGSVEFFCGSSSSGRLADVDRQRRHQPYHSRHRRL
How it was run: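 Cruzain at 0.5 nM in 0.1 M sodium acetate pH 5.5 with 0.1 mM β-mercaptoethanol and 0.01% Triton X-100. Compound screened at 50 µM after a 10-min preincubation with enzyme, then 2.5 µM Z-FR-AMC added. AMC fluorescence (ex 340/em 440 nm) followed for 5 min. Activity taken from initial rates relative to a DMSO control. Two independent experiments, each in triplicate.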

[8] = tested on: Trypanosoma cruzi; assay: Induction of apoptosis in bloodstream trypomastigote stage of Trypanosoma cruzi Y infected in monkey LLC-MK2 cells assessed as necrotic cells at 1.2 uM measured after 24 hrs by Annexin-V-FITC/propidium iodide staining based flow cytometric method (reference value: 0.014%); type: functional
[9] = tested on: Trypanosoma cruzi; assay: Induction of apoptosis in bloodstream trypomastigote stage of Trypanosoma cruzi Y infected in monkey LLC-MK2 cells assessed as necrotic cells at 2.4 uM measured after 24 hrs by Annexin-V-FITC/propidium iodide staining based flow cytometric method (reference value: 0.014%); type: functional
[10] = tested on: Trypanosoma cruzi; assay: Induction of apoptosis in bloodstream trypomastigote stage of Trypanosoma cruzi Y infected in monkey LLC-MK2 cells assessed as late apoptotic cells at 1.2 uM measured after 24 hrs by Annexin-V-FITC/propidium iodide staining based flow cytometric method (reference value: 0.27%); type: functional
[11] = tested on: Trypanosoma cruzi; assay: Induction of apoptosis in bloodstream trypomastigote stage of Trypanosoma cruzi Y infected in monkey LLC-MK2 cells assessed as late apoptotic cells at 2.4 uM measured after 24 hrs by Annexin-V-FITC/propidium iodide staining based flow cytometric method (reference value: 0.27%); type: functional
[12] = tested on: Trypanosoma cruzi; assay: Induction of apoptosis in bloodstream trypomastigote stage of Trypanosoma cruzi Y infected in monkey LLC-MK2 cells assessed as early apoptotic cells at 1.2 uM measured after 24 hrs by Annexin-V-FITC/propidium iodide staining based flow cytometric method (reference value: 0.31%); type: functional
[13] = tested on: Trypanosoma cruzi; assay: Induction of apoptosis in bloodstream trypomastigote stage of Trypanosoma cruzi Y infected in monkey LLC-MK2 cells assessed as early apoptotic cells at 2.4 uM measured after 24 hrs by Annexin-V-FITC/propidium iodide staining based flow cytometric method (reference value: 0.31%); type: functional
[14] = tested on: Trypanosoma cruzi; assay: Induction of apoptosis in bloodstream trypomastigote stage of Trypanosoma cruzi Y infected in monkey LLC-MK2 cells assessed as viable cells at 1.2 uM measured after 24 hrs by Annexin-V-FITC/propidium iodide staining based flow cytometric method (reference value: 99.4%); type: functional
[15] = tested on: Trypanosoma cruzi; assay: Induction of apoptosis in bloodstream trypomastigote stage of Trypanosoma cruzi Y infected in monkey LLC-MK2 cells assessed as viable cells at 2.4 uM measured after 24 hrs by Annexin-V-FITC/propidium iodide staining based flow cytometric method (reference value: 99.4%); type: functional
[16] = tested on: Trypanosoma cruzi; assay: Induction of apoptosis in bloodstream trypomastigote stage of Trypanosoma cruzi Y infected in monkey LLC-MK2 cells assessed as necrotic cells at 5 uM measured after 24 hrs by Annexin-V-FITC/propidium iodide staining based flow cytometric method (reference value: 0.014%); type: functional
[17] = tested on: Trypanosoma cruzi; assay: Induction of apoptosis in bloodstream trypomastigote stage of Trypanosoma cruzi Y infected in monkey LLC-MK2 cells assessed as necrotic cells at 2.5 uM measured after 24 hrs by Annexin-V-FITC/propidium iodide staining based flow cytometric method (reference value: 0.014%); type: functional
[18] = tested on: Trypanosoma cruzi; assay: Induction of apoptosis in bloodstream trypomastigote stage of Trypanosoma cruzi Y infected in monkey LLC-MK2 cells assessed as late apoptotic cells at 2.5 uM measured after 24 hrs by Annexin-V-FITC/propidium iodide staining based flow cytometric method (reference value: 0.27%); type: functional
[19] = tested on: Trypanosoma cruzi; assay: Induction of apoptosis in bloodstream trypomastigote stage of Trypanosoma cruzi Y infected in monkey LLC-MK2 cells assessed as early apoptotic cells at 2.5 uM measured after 24 hrs by Annexin-V-FITC/propidium iodide staining based flow cytometric method (reference value: 0.31%); type: functional
[20] = tested on: Trypanosoma cruzi; assay: Induction of apoptosis in bloodstream trypomastigote stage of Trypanosoma cruzi Y infected in monkey LLC-MK2 cells assessed as late apoptotic cells at 5 uM measured after 24 hrs by Annexin-V-FITC/propidium iodide staining based flow cytometric method (reference value: 0.27%); type: functional
[21] = tested on: Trypanosoma cruzi; assay: Induction of apoptosis in bloodstream trypomastigote stage of Trypanosoma cruzi Y infected in monkey LLC-MK2 cells assessed as early apoptotic cells at 5 uM measured after 24 hrs by Annexin-V-FITC/propidium iodide staining based flow cytometric method (reference value: 0.31%); type: functional

`COc1ccc(-c2cs/c(=N\N=C(/C)c3ccccn3)n2-c2ccccc2)cc1` gave a CC50 [1] of 1.2 µM, a CC50 [2] of 5 µM and an MNTC [3] of 477 µM. The selectivity ratio [4] was 397 to 398, the Ratio [5] was 4 - 5 and the Ratio [6] was 10. The inhibition [7] was 48%, the Activity [8] was 2.99 - 3.53% and the Activity [9] was 2.3 - 3.48%. The Activity [10] was 3.61 - 4.8%, the Activity [11] was 3.67 - 4.5% and the Activity [12] was 38.6 - 39.6%. The Activity [13] was 36.4 - 38.9%, the Activity [14] was 53.8% and the Activity [15] was 55.2%.

With `C/C(=N\NC(=S)Nc1ccccc1)c1ccccn1` the CC50 [1] was 2.5 µM, the CC50 [2] was 15.4 µM and the MNTC [3] was 21 µM. It also gave a selectivity ratio [4] of 8.4, an Activity [16] of 3.55% and an Activity [17] of 3.6%. It also gave an Activity [18] of 5.4%, an Activity [19] of 36.8% and an Activity [20] of 4.8%. For the same compound, the Activity [21] was 36%.
